Where a SMILES comes first, the peptide text is derived from it.
Tested on: HIV‐1NL4‐3
Assay: SEAP reporter cell HIV‐1 infection assay
Format: cell-based
Details: running text on Table 1 data; compared with P6‐2
Summary of the method: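 CEMx174 indicator cells carrying SEAP under SIV LTR control, grown in RPMI 1640 with 10 % heat‑inactivated FCS, glutamine, penicillin and streptomycin. Peptides added to cells before HIV‑1 NL4‑3, which came from 293T transfection supernatant harvested at 48 h and filtered. SEAP activity in supernatant read 3 days post‑infection by commercial kit. Mean and SEM of ≥3 independent experiments; IC50 from fitted curves.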

CC(=O)N[C@@H](CC(C)C)C(=O)N[C@@H](CS)C(=O)N[C@@H](CC(=O)O)C(=O)N[C@@H](CS)C(=O)N1CCC[C@H]1C(=O)N[C@@H](CC(N)=O)C(=O)NCC(=O)N1CCC[C@H]1C(=O)N[C@@H](Cc1c[nH]c2ccccc12)C(=O)N[C@H](C(=O)N[C@@H](Cc1c[nH]c2ccccc12)C(=O)N[C@@H](C)C(=O)N1CCC[C@H]1C(=O)N[C@@H](C)C(=O)N[C@@H](Cc1ccccc1)C(=O)N[C@@H](CS)C(=O)N[C@@H](CCC(N)=O)C(=O)N[C@@H](C)C(=O)N[C@H](C(=O)NCC(=O)O)C(C)C)C(C)C [P6‐2‐11] (Ac-LCDCPNGPWVWAPAFCQAVG-OH)
HIV‐1 inhibitory activity, result in words: approximately tenfold loss

Ac-LCDCPNGPWAWVPAFCQAVG-OH (cysteine pairing not given here) [P6‐2‐9]
HIV‐1 inhibitory activity, result in words: approximately tenfold loss

Source: article PMC8248410 (Chemmedchem, 2021)
